Assay outcomes (PubChem)
IL1B cytotox: cytotoxicity in IL-1B stimulated HUVEC, primary screen, cytotoxicity control for IL-1B NFkB translocation project, imaging, Hoechst nuclear count, IL-1B stimulus | HUVEC cell count loss | cell count reduction, % at 2 µM | actives 0.41% (n = 94,000) | AID 845, 2007;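 active means cell count reduction more than 3 SD above the screen-wide mean, cut at about 70% in these data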
Measles CPE: compounds protecting cells from measles virus cytopathic effect, primary screen, measles RdRp inhibitor project, single point, MLSMR library, absorbance; Measles virus-infected cells, CPE protection; protection (pct of control), % at 4 µM; actives 1.5% (n = 140,000); in the data active means protection mostly above about 24%, no sharp cut-off; inactive means mostly below about 26%
IL1B NFkB pot: enhancers of NFkB p65 translocation in HUVEC – imaging, IL-1B stimulus, high-content imaging, primary screen; HUVEC IL-1B NFkB p65 nuclear translocation imaging; actives 0.3% (n = 94,000); AID 819, 2007; activation, % at 2 µM;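 active means activation above 40%, about the mean plus 3 SD, also judged a hit on visual image review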;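 further: percent activation is computed from the nuclear over cytoplasmic p65 intensity ratio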
NFkB transloc inh: inhibitors of IL-1B driven NFkB p65 nuclear import, primary screen, imaging, HUVEC, IL-1B stimulus, high-content imaging. HUVEC IL-1B NFkB p65 nuclear translocation imaging. inhibition, % at 2 µM. actives 0.43% (n = 94,000). AID 796, 2007;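 active means inhibition above about 30% together with a positive call from visual inspection of the well image, limit read from the data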;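 further: nuclear over cytoplasmic p65 intensity ratio measured by imaging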
Rev-RRE block: HIV-1 Rev-RRE binding inhibitors, primary screen, biochemical, FRET, protein-RNA interaction; P05866; Rev peptide-RRE RNA binding; inhibition, % at 8 µM; actives 0.79% (n = 97,000);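 active means inhibition above the screen-wide mean plus 3 SD, cut at about 35% in these data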
Target sequence (P05866 whole entry, looked up): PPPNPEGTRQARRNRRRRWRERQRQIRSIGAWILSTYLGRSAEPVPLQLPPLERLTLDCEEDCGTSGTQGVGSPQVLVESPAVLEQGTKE
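Test system – labelled RRE RNA duplex and labelled Rev peptide · Signal – fluorescein-to-Cy5 FRET, 480 nm excitation · Evaluation – % inhibition of FRET ratio versus controls · Benchmarks – DMSO low control, neomycin B high control · Incubation – 5 min RNA-compound premix plus 15 min binding step, 25 °C · Medium – HEPES pH 7.5 salt buffer with EDTA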
FAK blocker: FAK kinase inhibitors, primary screen, biochemical; inhibition, %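 (tested at 7 µM)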; Focal adhesion kinase 1 (Homo sapiens), Q05397; biochemical FAK kinase activity assay; actives 0.84% (n = 97,000); in the data active means inhibition above about 19%
A number is an active result; [ ] = dose if it differs, or a comment. Most compounds without a hit are left out; they make up all but 3.3% or so of the library.

Screening Cc1c(NC(=O)C2CCCN2S(=O)(=O)c2ccccc2)c(=O)n(-c2ccccc2)n1C (stereo not given) returned IL1B cytotox inactive, Measles CPE inactive, IL1B NFkB pot inactive, NFkB transloc inh inactive, Rev-RRE block inactive and FAK blocker inactive.
Screening CCNC(=S)N/N=C(\C)c1cccc([N+](=O)[O-])c1 returned Measles CPE inactive.
Screening C=CCNc1ncnc2c1[nH]c1ccc(C)cc12 returned IL1B cytotox inactive, Measles CPE inactive, IL1B NFkB pot inactive, NFkB transloc inh inactive, Rev-RRE block inactive and FAK blocker 25.1.
Cc1ccc(-c2ccc(/C=C(\C#N)C(=O)Nc3cc(C)nn3-c3ccccc3)o2)cc1 was read as IL1B cytotox inactive, Measles CPE inactive, IL1B NFkB pot inactive, NFkB transloc inh inactive, Rev-RRE block 103.4[fluorescence artefact?] and FAK blocker inactive.
For CCCn1nc2cc(C(=O)NCc3ccc(C)cc3)ccc2c1OCC the results were IL1B cytotox inactive, Measles CPE 84, IL1B NFkB pot inactive, NFkB transloc inh inactive, Rev-RRE block inactive and FAK blocker inactive.
For O=C(Nc1ccc(F)cc1F)c1ccc(COc2c(F)c(F)cc(F)c2F)o1 the results were IL1B cytotox 89, Measles CPE inactive, IL1B NFkB pot 43, NFkB transloc inh inactive, Rev-RRE block inactive and FAK blocker inactive.
For C=CCN1C(=O)/C(=C2/Sc3ccccc3N2C)SC1=Nc1ccccc1C the results were IL1B cytotox inactive, Measles CPE 51, IL1B NFkB pot inactive, NFkB transloc inh inactive, Rev-RRE block inactive and FAK blocker inactive.
CN(C)S(=O)(=O)c1cccc(NC(=O)CN2C(=O)C3C4C=CC(C4)C3C2=O)c1 (stereo not given) was read as Measles CPE inactive.
CCOC(=O)C1CCCN(C(=S)Nc2cccc(Cl)c2C)C1 (stereo not given) was read as Measles CPE inactive.
CCCS(=O)(=O)N1CCCC(C(=O)NC2CCCC(C)C2C)C1 (stereo not given) was read as IL1B cytotox inactive, Measles CPE inactive, IL1B NFkB pot inactive, NFkB transloc inh inactive, Rev-RRE block inactive and FAK blocker inactive.
Screening Cc1nn(CC(=O)OCC(=O)Nc2ccccc2[N+](=O)[O-])c(C)c1[N+](=O)[O-] returned Measles CPE inactive.
Screening Cc1ccsc1C1C=C(c2cccc(Br)c2)Nc2ncnn21 (stereo not given) returned IL1B cytotox inactive, Measles CPE inactive, IL1B NFkB pot inactive, NFkB transloc inh inactive, Rev-RRE block 81[fluorescence artefact?] and FAK blocker inactive.
`Cc1cc(=O)c2cccc(Br)c2[nH]1` gave IL1B cytotox 90, Measles CPE inactive, IL1B NFkB pot inactive, NFkB transloc inh 30, Rev-RRE block inactive and FAK blocker inactive.
CC(C)c1[nH]nc2c1C(c1cccnc1)C(C#N)=C(N)O2 (stereo not given) was read as IL1B cytotox inactive, Measles CPE 44, IL1B NFkB pot inactive, NFkB transloc inh inactive, Rev-RRE block inactive and FAK blocker inactive.
`O=C(Oc1ccccc1[N+](=O)[O-])c1cccnc1` gave IL1B cytotox inactive, Measles CPE 28.8, IL1B NFkB pot inactive, NFkB transloc inh inactive, Rev-RRE block inactive and FAK blocker inactive.
Screening Cc1ccccc1C(=O)NC(=S)Nc1sc2c(c1C#N)CCC(C)C2 (stereo not given) returned IL1B cytotox inactive, Measles CPE 59, IL1B NFkB pot inactive, NFkB transloc inh inactive, Rev-RRE block inactive and FAK blocker inactive.
Screening Cc1cc(C(=O)COc2ccccc2Cl)c(C)n1-c1ccc2c(c1)OCO2 returned Measles CPE 33.
CN1CCC2(CC1)C1CN(C)CC=C1C(C#N)=C(N)C2(C#N)C#N (stereo not given) was read as IL1B cytotox inactive, Measles CPE inactive, IL1B NFkB pot inactive, NFkB transloc inh inactive, Rev-RRE block 74.0 and FAK blocker inactive.
`C=CCSc1nc(C)cc(/C=C\c2ccccc2)c1C#N` gave IL1B cytotox inactive, Measles CPE inactive, IL1B NFkB pot inactive, NFkB transloc inh inactive, Rev-RRE block inactive and FAK blocker inactive.
For COc1ccc(-c2csc3[nH]c(=S)n(-c4ccccc4)c(=O)c23)cc1OC the results were Measles CPE inactive.
O=C(O)C1C(C(=O)Nc2ccc(Cl)cc2)C2C=CC1C21CC1 (stereo not given) was read as IL1B cytotox 76, Measles CPE inactive, IL1B NFkB pot inactive, NFkB transloc inh inactive, Rev-RRE block inactive and FAK blocker inactive.
For CCOC(=O)N1CCN(C(=O)C(=O)NNC(=O)COc2ccc(Cl)cc2)CC1 the results were Measles CPE inactive.
Cc1nc2ccc(NC(=O)c3cc(S(=O)(=O)N4CCOCC4)ccc3C)cc2s1 was read as IL1B cytotox inactive, Measles CPE inactive, IL1B NFkB pot inactive, NFkB transloc inh inactive, Rev-RRE block inactive and FAK blocker inactive.
CC(=O)Nc1nc2n(n1)C(c1ccc(F)cc1)C=C(c1ccccc1)N2 (stereo not given) was read as IL1B cytotox inactive, Measles CPE inactive, IL1B NFkB pot inactive, NFkB transloc inh inactive, Rev-RRE block 56 and FAK blocker inactive.
For O=C(CC(c1ccccc1)c1ccccc1O)NCc1ccccc1Cl (stereo not given) the results were Measles CPE inactive.
Screening Cc1ccc(CNC(=O)C(=O)NCC2OCCN2S(=O)(=O)c2cccs2)cc1 (stereo not given) returned Measles CPE inactive.
Screening COC(=O)/C=C/c1ccc(OC(=O)OC)c(OC(=O)OC)c1 returned Measles CPE inactive.
Screening COc1cccc(C2=NOC(C(=O)NC(C)C)C2)c1 (stereo not given) returned IL1B cytotox inactive, Measles CPE 56.9, IL1B NFkB pot inactive, NFkB transloc inh inactive, Rev-RRE block inactive and FAK blocker inactive.
For CCOC(=O)COc1c(Cl)cc(C2NC(=S)NC(c3ccccc3)=C2C(C)=O)cc1OCC (stereo not given) the results were Measles CPE inactive.
For Cc1nc2ccc(NC(=O)N3CCOCC3)cc2s1 the results were IL1B cytotox inactive, Measles CPE inactive, IL1B NFkB pot inactive, NFkB transloc inh 51, Rev-RRE block inactive and FAK blocker inactive.
Screening O=C(NC(=S)N1CCCc2ccccc21)c1ccccc1 returned IL1B cytotox inactive, Measles CPE 26, IL1B NFkB pot inactive, NFkB transloc inh inactive, Rev-RRE block inactive and FAK blocker inactive.
For CC(C)(C)NS(=O)(=O)c1ccc(NS(C)(=O)=O)cc1 the results were IL1B cytotox inactive, Measles CPE 45, IL1B NFkB pot inconclusive, NFkB transloc inh inactive, Rev-RRE block inactive and FAK blocker inactive.
Screening Cc1cc(C)cc(NC(=O)c2ccc(CNc3c(N4CCOCC4)c(=O)c3=O)cc2)c1 returned IL1B cytotox inactive, Measles CPE inactive, IL1B NFkB pot inactive, NFkB transloc inh inactive, Rev-RRE block inactive and FAK blocker inactive.
`COc1ccc(C2=NN(C(=O)CSc3ncccn3)C(c3ccc(OC)cc3)C2)cc1` (stereo not given) gave Measles CPE 63.
